Converted amounts (≈) assume the structure as drawn. The source made the active and inactive calls. The calls are words filed in the database; no cut-off is given here.
Experiments:
Alternaria solani = assay: Antifungal activity against Alternaria solani infected in tomato plant assessed as leaf area with disease after 2 days relative to control; assay type: functional; conditions: 48 h
In short: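 Four-week-old tomato plants (cv. Roter Gnom) were sprayed in a chamber with formulated compound diluted in water. Plants were spray-inoculated with a spore suspension 2 days later and held in a greenhouse at 22/18 °C (day/night) and 95% rh.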

Tubulin (Sus scrofa) = Tubulin (Sus scrofa) (UniProt P02554+P02550); assay: Induction of porcine tubulin polymerization at 0.24 to 20 ppm by spectrophotometric analysis; assay type: protein assay
Sequence of Tubulin (Sus scrofa) (P02550 whole entry, looked up): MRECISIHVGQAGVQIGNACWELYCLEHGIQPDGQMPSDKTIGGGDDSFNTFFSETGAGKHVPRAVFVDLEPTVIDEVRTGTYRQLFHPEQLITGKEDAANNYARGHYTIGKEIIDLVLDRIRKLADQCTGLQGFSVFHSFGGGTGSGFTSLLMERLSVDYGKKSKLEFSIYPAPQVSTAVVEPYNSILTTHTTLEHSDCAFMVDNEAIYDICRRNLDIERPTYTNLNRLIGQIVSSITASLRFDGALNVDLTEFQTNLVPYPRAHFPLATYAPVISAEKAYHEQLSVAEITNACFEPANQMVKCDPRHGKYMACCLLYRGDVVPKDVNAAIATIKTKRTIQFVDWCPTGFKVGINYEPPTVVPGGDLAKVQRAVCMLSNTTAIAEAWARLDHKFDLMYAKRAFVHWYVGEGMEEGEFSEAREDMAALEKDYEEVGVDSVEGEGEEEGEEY
Sequence of Tubulin (Sus scrofa) (P02554 whole entry, looked up): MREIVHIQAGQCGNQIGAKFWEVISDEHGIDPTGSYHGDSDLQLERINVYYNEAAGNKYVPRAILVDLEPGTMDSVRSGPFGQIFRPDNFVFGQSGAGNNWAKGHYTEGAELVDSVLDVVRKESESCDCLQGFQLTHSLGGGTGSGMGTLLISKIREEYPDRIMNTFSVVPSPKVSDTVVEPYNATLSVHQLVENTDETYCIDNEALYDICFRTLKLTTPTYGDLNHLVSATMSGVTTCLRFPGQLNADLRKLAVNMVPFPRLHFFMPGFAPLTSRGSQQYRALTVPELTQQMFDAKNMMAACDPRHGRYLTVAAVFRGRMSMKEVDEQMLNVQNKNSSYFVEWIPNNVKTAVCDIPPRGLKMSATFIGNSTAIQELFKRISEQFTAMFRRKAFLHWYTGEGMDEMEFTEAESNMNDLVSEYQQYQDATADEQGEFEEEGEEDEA
In short: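 Compound was added at reaction start at 20, 2.2 and 0.24 ppm from a 0.2 mM DMSO solution. The reaction was started at 37 °C and followed by absorbance at 340 nm. Paclitaxel served as positive control and DMSO as negative control.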

Zymoseptoria tritici = assay: Antifungal activity against Mycosphaerella graminicola infected in wheat plant assessed as decrease in wheat leaf blotch relative to control; assay type: functional
In short: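 Wheat plants (cv. Riband, two weeks old) were treated in a spray chamber with formulated compound diluted in water and spray-inoculated with spores 1 day later. They were incubated for 1 day at 22/21 °C (day/night) and 95% rh, then kept in a greenhouse at 22/21 °C and 70% rh. Efficacy was scored 16–19 days after application, against diseased untreated checks.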

Botrytis cinerea = assay: Antifungal activity against Botrytis cinerea infected tomato plant assessed as leaf area with disease after 2 days relative to control; assay type: functional; conditions: 48 h
In short: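 Tomato plants (cv. Roter Gnom, four weeks old) received a spray-chamber application of formulated compound in water. A spore suspension was sprayed on 2 days after treatment. Plants were incubated in a greenhouse at 20 °C and 95% rh. Diseased leaf area (%) was assessed 5–6 days after application, when untreated checks were adequately diseased.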

| Compound | EC80 (Alternaria solani) | Activity (Tubulin (Sus scrofa)) | EC80 (Zymoseptoria tritici) | EC80 (Botrytis cinerea) |
| --- | --- | --- | --- | --- |
| Cc1nnc(Cl)c(-c2c(F)cc(F)cc2F)c1-c1ccc(Cl)s1 | 49 µg/mL (≈ 131 µM) | Active | 41 µg/mL (≈ 109 µM) | 25 µg/mL (≈ 66.6 µM) |
| Cc1nnc(Cl)c(-c2c(F)cc(F)cc2F)c1-c1ccc(Cl)nc1 | 2 µg/mL (≈ 5.4 µM) | – | 1 µg/mL (≈ 2.7 µM) | 1 µg/mL (≈ 2.7 µM) |
| CN(C)c1nnc(Cl)c(-c2c(F)cc(F)cc2F)c1-c1ccc(Cl)cc1 | 16 µg/mL (≈ 40.2 µM) | – | 6 µg/mL (≈ 15.1 µM) | 40 µg/mL (≈ 100 µM) |
| CSc1nnc(Cl)c(-c2c(F)cc(F)cc2F)c1-c1ccc(Cl)cc1 | 42 µg/mL (≈ 105 µM) | – | 90 µg/mL (≈ 224 µM) | 124 µg/mL (≈ 309 µM) |
| COc1nnc(C)c(-c2ccc(Cl)cc2)c1-c1c(F)cc(F)cc1F | 57 µg/mL (≈ 156 µM) | – | 53 µg/mL (≈ 145 µM) | 97 µg/mL (≈ 266 µM) |
| CC(=O)O[C@H]1C(=O)[C@@]2(C)[C@H]([C@H](OC(=O)c3ccccc3)[C@]3(O)C[C@H](OC(=O)[C@H](O)[C@@H](NC(=O)c4ccccc4)c4ccccc4)C(C)=C1C3(C)C)[C@]1(OC(C)=O)CO[C@@H]1C[C@@H]2O | – | Active | – | – |
| COc1cc(F)c(-c2c(Cl)nnc(C)c2-c2ccc(Cl)nc2)c(F)c1 | 1 µg/mL (≈ 2.62 µM) | – | 3 µg/mL (≈ 7.85 µM) | 1 µg/mL (≈ 2.62 µM) |
| Cc1nnc(Cl)c(-c2c(F)cc(F)cc2F)c1-c1ccc2ccccc2n1 | 4 µg/mL (≈ 10.4 µM) | – | 5 µg/mL (≈ 13 µM) | 1 µg/mL (≈ 2.59 µM) |
| Cc1nnc(O)c(-c2c(F)cc(F)cc2F)c1-c1ccc(Cl)cc1 | > 200 µg/mL | – | > 200 µg/mL | > 200 µg/mL |
| Cc1nnc(F)c(-c2c(F)cc(F)cc2F)c1-c1ccc(Cl)cc1 | 17 µg/mL (≈ 48.2 µM) | – | 191 µg/mL (≈ 542 µM) | 8 µg/mL (≈ 22.7 µM) |
| COc1cc(F)c(-c2c(Cl)nnc(C)c2-c2ccc(Cl)nc2)cc1F | 19 µg/mL (≈ 49.7 µM) | – | 46 µg/mL (≈ 120 µM) | 23 µg/mL (≈ 60.2 µM) |
| Cc1nnc(Cl)c(-c2c(F)cc(F)cc2F)c1Cc1ccccc1 | 56 µg/mL (≈ 161 µM) | – | 50 µg/mL (≈ 143 µM) | 77 µg/mL (≈ 221 µM) |
| C#Cc1ccc(-c2c(C)nnc(Cl)c2-c2c(F)cc(F)cc2F)cc1 | 1 µg/mL (≈ 2.79 µM) | – | 1 µg/mL (≈ 2.79 µM) | 3 µg/mL (≈ 8.36 µM) |
| COc1cc(F)cc(F)c1-c1c(Cl)nnc(C)c1-c1ccc(Cl)nc1 | 17 µg/mL (≈ 44.5 µM) | – | 95 µg/mL (≈ 249 µM) | > 200 µg/mL |
| Cc1nnc(Cl)c(-c2ncc(Cl)cc2Cl)c1-c1ccc(Cl)nc1 | 33 µg/mL (≈ 85.5 µM) | – | 9 µg/mL (≈ 23.3 µM) | 15 µg/mL (≈ 38.9 µM) |
| Cc1nnc(C)c(-c2c(F)cc(F)cc2F)c1-c1ccc(Cl)cc1 | 18 µg/mL (≈ 51.6 µM) | – | 14 µg/mL (≈ 40.1 µM) | 4 µg/mL (≈ 11.5 µM) |
| Cc1nnc(Cl)c(-c2c(F)cc(F)cc2F)c1-c1ccc(Cl)cc1 | 2 µg/mL (≈ 5.42 µM) | – | 2 µg/mL (≈ 5.42 µM) | 6 µg/mL (≈ 16.3 µM) |
| COc1nnc(Cl)c(-c2c(F)cc(F)cc2F)c1-c1ccc(Cl)cc1 | 92 µg/mL (≈ 239 µM) | – | 14 µg/mL (≈ 36.3 µM) | 58 µg/mL (≈ 151 µM) |
| Cc1nnc(Cl)c(-c2c(F)cccc2F)c1-c1ccc(Cl)nc1 | 54 µg/mL (≈ 153 µM) | – | 60 µg/mL (≈ 170 µM) | 78 µg/mL (≈ 221 µM) |
| Fc1cc(F)c(-c2c(Cl)nnc(Cl)c2-c2ccc(Cl)cc2)c(F)c1 | 134 µg/mL (≈ 344 µM) | – | 96 µg/mL (≈ 246 µM) | 127 µg/mL (≈ 326 µM) |
